pEC50: −log10 of the molar value.

Experiment [1] has as its target T1, Utrophin (Homo sapiens, UniProt P46939). Kind of experiment: Activation of human utrophin-1 in mouse mdx myoblasts by H2K-mdx utrnA-luc assay. In outline: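 Firefly luciferase reporter gene assay in H2K-mdx utrnA-luc cells (mouse mdx myoblasts carrying a human muscle-specific utrophin A promoter). EC50 from non-linear regression curve fit of 2 biological replicates, 3 technical replicates each.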

In experiment [2] the target is T1, Utrophin. Put plainly: Activation of human utrophin-1 in iDMD cells by HTRF assay. The procedure, abridged: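 HTRF quantification of human utrophin protein in lysates of treated iDMD cells, read at 620 and 665 nm emission; top concentration 10 μM. EC50 by non-linear regression curve fit from 2 biological replicates, each with 3 technical replicates.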
A general note: In TR-FRET formats the signal depends on donor and acceptor labels being close together.

T1 sequence (P46939 whole entry): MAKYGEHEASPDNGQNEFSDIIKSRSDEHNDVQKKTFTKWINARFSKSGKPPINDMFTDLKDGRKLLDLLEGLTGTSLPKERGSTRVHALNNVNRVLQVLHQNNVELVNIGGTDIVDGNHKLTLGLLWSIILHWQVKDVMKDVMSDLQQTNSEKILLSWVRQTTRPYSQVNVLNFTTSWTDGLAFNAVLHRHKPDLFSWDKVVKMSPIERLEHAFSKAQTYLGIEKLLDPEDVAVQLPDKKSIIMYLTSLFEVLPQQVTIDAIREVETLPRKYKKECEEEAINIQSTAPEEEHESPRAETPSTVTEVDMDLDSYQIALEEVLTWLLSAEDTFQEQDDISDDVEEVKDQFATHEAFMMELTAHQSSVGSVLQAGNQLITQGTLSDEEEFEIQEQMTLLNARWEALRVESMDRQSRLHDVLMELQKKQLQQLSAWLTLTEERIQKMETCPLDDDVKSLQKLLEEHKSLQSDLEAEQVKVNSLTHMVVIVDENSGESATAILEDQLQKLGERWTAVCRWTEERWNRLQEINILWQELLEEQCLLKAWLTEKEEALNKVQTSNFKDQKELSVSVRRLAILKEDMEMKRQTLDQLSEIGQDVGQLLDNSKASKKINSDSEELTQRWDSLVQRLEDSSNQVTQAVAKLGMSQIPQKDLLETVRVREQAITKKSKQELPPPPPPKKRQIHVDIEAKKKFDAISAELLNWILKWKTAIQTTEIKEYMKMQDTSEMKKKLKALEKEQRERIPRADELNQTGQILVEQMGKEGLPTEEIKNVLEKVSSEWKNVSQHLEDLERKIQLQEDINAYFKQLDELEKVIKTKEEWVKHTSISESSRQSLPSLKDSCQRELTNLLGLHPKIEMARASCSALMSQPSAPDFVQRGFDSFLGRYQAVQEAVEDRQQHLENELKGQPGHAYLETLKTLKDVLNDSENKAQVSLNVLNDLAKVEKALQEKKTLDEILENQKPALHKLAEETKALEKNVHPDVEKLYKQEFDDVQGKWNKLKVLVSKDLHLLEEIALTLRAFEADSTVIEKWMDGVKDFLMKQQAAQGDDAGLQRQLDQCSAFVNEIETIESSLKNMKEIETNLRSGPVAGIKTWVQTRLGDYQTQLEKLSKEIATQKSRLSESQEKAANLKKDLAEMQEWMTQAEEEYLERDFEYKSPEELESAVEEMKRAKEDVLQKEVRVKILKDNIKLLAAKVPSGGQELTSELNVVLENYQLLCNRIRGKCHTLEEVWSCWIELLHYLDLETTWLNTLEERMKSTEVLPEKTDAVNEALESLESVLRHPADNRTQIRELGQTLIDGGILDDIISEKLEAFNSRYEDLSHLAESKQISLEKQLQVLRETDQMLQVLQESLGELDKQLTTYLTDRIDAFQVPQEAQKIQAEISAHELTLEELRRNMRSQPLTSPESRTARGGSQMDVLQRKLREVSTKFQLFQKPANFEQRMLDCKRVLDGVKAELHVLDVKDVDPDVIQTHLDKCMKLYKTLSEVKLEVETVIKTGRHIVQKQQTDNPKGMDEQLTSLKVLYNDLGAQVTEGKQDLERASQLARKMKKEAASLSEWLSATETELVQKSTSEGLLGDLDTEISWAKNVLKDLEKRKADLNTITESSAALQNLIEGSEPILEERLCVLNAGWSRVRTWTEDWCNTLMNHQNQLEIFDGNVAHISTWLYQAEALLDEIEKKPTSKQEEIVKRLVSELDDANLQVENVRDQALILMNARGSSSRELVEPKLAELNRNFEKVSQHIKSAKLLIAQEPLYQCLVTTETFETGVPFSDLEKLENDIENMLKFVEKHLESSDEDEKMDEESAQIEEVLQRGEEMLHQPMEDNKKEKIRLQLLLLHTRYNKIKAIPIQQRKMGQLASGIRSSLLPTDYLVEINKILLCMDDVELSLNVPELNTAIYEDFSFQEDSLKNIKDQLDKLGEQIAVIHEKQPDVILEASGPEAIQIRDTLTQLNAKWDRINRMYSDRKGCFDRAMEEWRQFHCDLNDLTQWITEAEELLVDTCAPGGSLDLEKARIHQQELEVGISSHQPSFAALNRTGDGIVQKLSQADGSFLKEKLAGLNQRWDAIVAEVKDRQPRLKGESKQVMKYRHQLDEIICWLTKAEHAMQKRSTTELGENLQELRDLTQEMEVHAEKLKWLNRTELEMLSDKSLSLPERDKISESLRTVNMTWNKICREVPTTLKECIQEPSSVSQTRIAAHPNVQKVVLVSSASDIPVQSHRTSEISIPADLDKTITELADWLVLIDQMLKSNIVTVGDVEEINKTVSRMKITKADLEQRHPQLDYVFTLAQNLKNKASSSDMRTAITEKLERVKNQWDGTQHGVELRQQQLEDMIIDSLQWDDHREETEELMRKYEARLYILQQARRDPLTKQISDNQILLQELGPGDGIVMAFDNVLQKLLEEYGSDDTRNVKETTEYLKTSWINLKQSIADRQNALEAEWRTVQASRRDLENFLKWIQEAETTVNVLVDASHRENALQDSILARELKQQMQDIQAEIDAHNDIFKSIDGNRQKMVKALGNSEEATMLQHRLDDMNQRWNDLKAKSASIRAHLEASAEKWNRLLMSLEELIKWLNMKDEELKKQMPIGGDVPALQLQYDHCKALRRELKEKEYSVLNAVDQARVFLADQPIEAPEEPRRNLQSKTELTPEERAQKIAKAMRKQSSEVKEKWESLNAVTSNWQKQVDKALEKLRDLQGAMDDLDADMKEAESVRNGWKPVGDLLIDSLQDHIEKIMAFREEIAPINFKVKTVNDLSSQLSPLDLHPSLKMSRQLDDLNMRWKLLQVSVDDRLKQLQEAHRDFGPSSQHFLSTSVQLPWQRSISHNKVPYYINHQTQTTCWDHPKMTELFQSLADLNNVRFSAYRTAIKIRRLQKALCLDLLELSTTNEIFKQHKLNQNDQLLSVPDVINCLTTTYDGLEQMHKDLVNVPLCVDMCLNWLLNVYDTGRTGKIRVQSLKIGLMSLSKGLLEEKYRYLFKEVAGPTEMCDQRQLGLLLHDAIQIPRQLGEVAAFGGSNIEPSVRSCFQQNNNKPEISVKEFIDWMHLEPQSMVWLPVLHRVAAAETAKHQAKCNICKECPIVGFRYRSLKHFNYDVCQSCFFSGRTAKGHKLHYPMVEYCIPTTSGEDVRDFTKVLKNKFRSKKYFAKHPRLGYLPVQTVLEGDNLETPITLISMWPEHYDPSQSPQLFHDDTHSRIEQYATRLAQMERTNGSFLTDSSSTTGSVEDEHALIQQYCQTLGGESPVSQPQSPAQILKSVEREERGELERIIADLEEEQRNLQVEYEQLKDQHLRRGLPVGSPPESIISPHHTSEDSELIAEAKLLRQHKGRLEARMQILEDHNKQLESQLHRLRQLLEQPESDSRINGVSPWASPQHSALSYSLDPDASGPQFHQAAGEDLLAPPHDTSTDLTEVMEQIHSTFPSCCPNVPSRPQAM

Turning to `CCS(=O)(=O)c1ccc2oc(-c3ccc4ccccc4c3)nc2c1` [BMN 195], the negative-log EC50 (pEC50) (as a rule, the negative decadic logarithm of the EC50, by convention in mol/L) on Utrophin [1] was 6.96; at Utrophin [2] it was 5.89.

`CCS(=O)(=O)c1ccc2oc(-c3ccc4c(c3)[C@@H](O)[C@H](O)C=C4)nc2c1`: the values for the pEC50 on Utrophin [1] and at Utrophin [2] were 6.92 and 5.08, respectively.

As to `CCS(=O)(=O)c1ccc2oc(-c3ccc4c(c3)C=C[C@H](O)[C@H]4O)nc2c1`, the results for the pEC50 at Utrophin [1] and on Utrophin [2] were 6.43 and < 5.00, respectively.

Values taken from BindingDB's records for doi:10.1021/acs.jmedchem.9b01547 (University of Oxford, 2020).
